ChEMBL document CHEMBL1140166, “Discovery of 1,4-substituted piperidines as potent and selective inhibitors of T-type calcium channels” (J Med Chem, 2008)

Tests used:
[1] = Dissociation constant, pKa of the compound; format: physicochemical
Method in brief: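 pKa was measured by potentiometric titration; calculated pKa values were also given from a pKa database.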

[2] = Bioavailability in Wistar albino rat; format: ADME, organism-based; conditions: in vivo
[3] = Plasma clearance in Sprague-Dawley rat at 2 mg/kg, iv; format: ADME, organism-based; design: dose 2 mg/kg, route intravenous
[4] = Half life in Sprague-Dawley rat at 2 mg/kg, iv; format: ADME, organism-based; design: dose 2 mg/kg, route intravenous; conditions: in vivo
[5] = AUC in Sprague-Dawley rat at 10 mg/kg, po; format: ADME, organism-based; design: dose 10 mg/kg, route oral; conditions: plasma
[6] = AUC in Sprague-Dawley rat at 1 mg/kg, po; format: ADME, organism-based; design: dose 1 mg/kg, route oral; conditions: plasma
[7] = AUC in Sprague-Dawley rat at 0.3 mg/kg, po; format: ADME, organism-based; design: dose 0.3 mg/kg, route oral; conditions: plasma
[8] = Cmax in Sprague-Dawley rat at 10 mg/kg, po; format: ADME, organism-based; design: dose 10 mg/kg, route oral; conditions: in vivo
[9] = Cmax in Sprague-Dawley rat at 1 mg/kg, po; format: ADME, organism-based; design: dose 1 mg/kg, route oral; conditions: in vivo
[10] = Oral bioavailability in Sprague-Dawley rat at 10 mg/kg; format: ADME, organism-based; conditions: in vivo
[11] = Plasma clearance in Beagle dog at 1 mg/kg, iv; format: ADME, organism-based, Canis lupus familiaris; design: dose 1 mg/kg, route intravenous
[12] = Half life in Beagle dog at 1 mg/kg, iv; format: ADME, organism-based, Canis lupus familiaris; design: dose 1 mg/kg, route intravenous; conditions: in vivo
[13] = AUC in Beagle dog at 3 mg/kg, po; format: ADME, organism-based, Canis lupus familiaris; design: dose 3 mg/kg, route oral; conditions: plasma
[14] = Cmax in Beagle dog at 3 mg/kg, po; format: ADME, organism-based, Canis lupus familiaris; design: dose 3 mg/kg, route oral; conditions: in vivo
[15] = Oral bioavailability in Beagle dog at 3 mg/kg; format: ADME, organism-based, Canis lupus familiaris; conditions: in vivo
[16] = Plasma clearance in rhesus monkey at 1 mg/kg, iv; format: ADME, organism-based, Macaca mulatta; design: dose 1 mg/kg, route intravenous
[17] = Half life in rhesus monkey at 1 mg/kg, iv; format: ADME, organism-based, Macaca mulatta; design: dose 1 mg/kg, route intravenous; conditions: in vivo
[18] = AUC in rhesus monkey at 3 mg/kg, po; format: ADME, organism-based, Macaca mulatta; design: dose 3 mg/kg, route oral; conditions: plasma
[19] = Cmax in rhesus monkey at 3 mg/kg, po; format: ADME, organism-based, Macaca mulatta; design: dose 3 mg/kg, route oral; conditions: in vivo
[20] = Oral bioavailability in rhesus monkey at 3 mg/kg; format: ADME, organism-based, Macaca mulatta; conditions: in vivo
[21] = Ratio of drug level from brain to plasma in rat at 10 mg/kg, po after 9 hrs; format: ADME, organism-based; design: dose 10 mg/kg, route oral
Method in brief: (§1)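 Rats given a single oral 10 mpk dose; brain, plasma and CSF levels measured; brain/plasma and CSF/plasma concentration ratios taken at 9 h after oral dosing.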

[22] = Ratio of drug level from cerebrospinal fluid to plasma in rat at 10 mg/kg, po after 9 hrs; format: ADME, organism-based, CSF/Plasma; design: dose 10 mg/kg, route oral; method in brief: as §1

Question: For CC(C)(C)C(=O)CN1CCC(CNC(=O)c2cc(Cl)cc(Cl)c2)CC1, which pKa [1] is on record?
Answer: Its pKa is 8.

Question: With CC(C)(C)CCN1CC[C@@H](CNC(=O)c2cc(Cl)cc(Cl)c2)[C@H](F)C1 (relative stereo) as the molecule, how does the pKa [1] read?
Answer: The pKa was 6.7.

Question: With CC(C)(C)NC(=O)CN1CCC(CNC(=O)c2cc(Cl)cc(Cl)c2)CC1 as the molecule, how does the pKa [1] read?
Answer: Its pKa is 7.6.

Question: Which pKa [1] does the source give for CC(C)(C)C(O)CN1CCC(CNC(=O)c2cc(Cl)cc(Cl)c2)CC1 (stereo not drawn) here?
Answer: The pKa was 9.2.

Question: What does the source list for CC(C)(C)CCN1CCC(CNC(=O)c2cc(Cl)cc(Cl)c2)CC1?
Answer: bioavailability [2]: 100%; pKa [1]: 8.7

Question: Which pKa [1] does the source give for CC(C)(C)CCN1CC[C@H](CNC(=O)c2cc(Cl)cc(Cl)c2)[C@H](F)C1 here?
Answer: The pKa was 7.9.

Question: And the clearance [3]?
Answer: Its clearance is 41 mL/min/kg.

Question: What about the half-life [4] of the same molecule?
Answer: The half-life was 4.9 h.

Question: And the AUC [5]?
Answer: The AUC was 3.1 µM·h.

Question: And the AUC [6]?
Answer: Its AUC is 0.19 µM·h.

Question: What about the AUC [7] of the same molecule?
Answer: The AUC was 0.01 µM·h.

Question: And the Cmax [8]?
Answer: The Cmax was 432 nM.

Question: And the Cmax [9]?
Answer: The Cmax was 33 nM.

Question: What about the bioavailability [10] of the same molecule?
Answer: The bioavailability was 30%.

Question: And the clearance [11]?
Answer: Its clearance is 9.1 mL/min/kg.

Question: What about the half-life [12] of the same molecule?
Answer: The half-life was 10.8 h.

Question: What about the AUC [13] of the same molecule?
Answer: The AUC was 9.5 µM·h.

Question: What about the Cmax [14] of the same molecule?
Answer: Its Cmax is 1180 nM.

Question: What about the bioavailability [15] of the same molecule?
Answer: Its bioavailability is 67%.

Question: And the clearance [16]?
Answer: Its clearance is 9.6 mL/min/kg.

Question: And the half-life [17]?
Answer: Its half-life is 4.6 h.

Question: And the AUC [18]?
Answer: Its AUC is 2.4 µM·h.

Question: What about the Cmax [19] of the same molecule?
Answer: Its Cmax is 184 nM.

Question: What about the bioavailability [20] of the same molecule?
Answer: Its bioavailability is 18%.

Question: And the Kp at 9 h [21]?
Answer: Its Kp at 9 h is 9.

Question: What about the Kp at 9 h [22] of the same molecule?
Answer: The Kp at 9 h was 0.14.

Question: Which pKa [1] does the source give for CC1(C)C[C@@H](CN2CCC(F)(CNC(=O)c3cc(Cl)cc(Cl)c3)CC2)CCO1 here?
Answer: The pKa was 7.9.
